Calls of active or inactive are those of the source. The calls are words filed in the database; no cut-off is given here.
Key:
[1] = molecular target: Histone-lysine N-methyltransferase SETDB1 (Homo sapiens) (UniProt Q15047); experiment: Inhibition of SETDB1 (unknown origin) assessed as reduction in incorporation of [3H]-labeled methyl group into biotinylated substrate using [3H-SAM] at 10 uM incubated for 1 hr by scintillation proximity assay
How it was run: (§1)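 Panel of 33 methyltransferases (22 PKMTs, 3 DNMTs, 8 PRMTs), each tested at 10 and 50 μM compound. Activity was read as ³H-methyl transfer from ³H-SAM in a radiometric assay done as previously described.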

[2] = molecular target: Protein arginine N-methyltransferase 7 (Homo sapiens) (UniProt Q9NVM4); experiment: Inhibition of PRMT7 (unknown origin) at 50 uM assessed as reduction in incorporation of [3H]-labeled methyl group into biotinylated substrate using [3H-SAM] at 50 uM incubated for 1 hr by scintillation proximity assay relative to control; how it was run: as §1
Chain of Protein arginine N-methyltransferase 7 (Homo sapiens) (Q9NVM4 whole entry): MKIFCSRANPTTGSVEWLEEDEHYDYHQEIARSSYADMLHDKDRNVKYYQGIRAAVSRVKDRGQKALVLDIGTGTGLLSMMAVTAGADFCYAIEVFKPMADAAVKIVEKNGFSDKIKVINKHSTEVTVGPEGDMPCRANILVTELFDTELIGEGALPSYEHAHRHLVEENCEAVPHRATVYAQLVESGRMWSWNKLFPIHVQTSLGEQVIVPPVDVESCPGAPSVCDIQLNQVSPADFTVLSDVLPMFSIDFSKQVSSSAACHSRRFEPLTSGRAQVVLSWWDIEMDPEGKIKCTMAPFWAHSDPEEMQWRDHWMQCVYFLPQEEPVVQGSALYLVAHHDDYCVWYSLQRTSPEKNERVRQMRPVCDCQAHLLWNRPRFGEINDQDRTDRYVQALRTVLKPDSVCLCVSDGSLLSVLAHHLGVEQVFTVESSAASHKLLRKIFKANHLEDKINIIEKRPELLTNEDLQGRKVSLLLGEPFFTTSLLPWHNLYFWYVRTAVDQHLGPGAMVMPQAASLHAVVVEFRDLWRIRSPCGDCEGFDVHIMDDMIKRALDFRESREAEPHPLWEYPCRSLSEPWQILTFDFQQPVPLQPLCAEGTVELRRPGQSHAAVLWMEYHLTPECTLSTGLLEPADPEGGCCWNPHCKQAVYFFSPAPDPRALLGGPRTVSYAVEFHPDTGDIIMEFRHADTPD

[3] = molecular target: Histone-lysine N-methyltransferase NSD3 (Homo sapiens) (UniProt Q9BZ95); experiment: Inhibition of NSD3 (unknown origin) at 10 uM using [3H-SAM] and nucleosome as substrate incubated for 1 hr by scintillation proximity assay; how it was run: as §1
[4] = molecular target: N-lysine methyltransferase KMT5A (Homo sapiens) (UniProt Q9NQR1); experiment: Inhibition of SETD8 (unknown origin) assessed as reduction in incorporation of [3H]-labeled methyl group into biotinylated substrate using [3H-SAM] at 10 uM incubated for 1 hr by scintillation proximity assay; how it was run: as §1
[5] = molecular target: T1, Protein arginine N-methyltransferase 3 (Homo sapiens, UniProt O60678); experiment: Inhibition of PRMT3 (unknown origin) assessed as reduction in incorporation of [3H]-labeled methyl group into biotinylated substrate using [3H-SAM] at 50 uM incubated for 1 hr by scintillation proximity assay relative to control; how it was run: as §1
T1 sequence (O60678 2-531 limits assumed): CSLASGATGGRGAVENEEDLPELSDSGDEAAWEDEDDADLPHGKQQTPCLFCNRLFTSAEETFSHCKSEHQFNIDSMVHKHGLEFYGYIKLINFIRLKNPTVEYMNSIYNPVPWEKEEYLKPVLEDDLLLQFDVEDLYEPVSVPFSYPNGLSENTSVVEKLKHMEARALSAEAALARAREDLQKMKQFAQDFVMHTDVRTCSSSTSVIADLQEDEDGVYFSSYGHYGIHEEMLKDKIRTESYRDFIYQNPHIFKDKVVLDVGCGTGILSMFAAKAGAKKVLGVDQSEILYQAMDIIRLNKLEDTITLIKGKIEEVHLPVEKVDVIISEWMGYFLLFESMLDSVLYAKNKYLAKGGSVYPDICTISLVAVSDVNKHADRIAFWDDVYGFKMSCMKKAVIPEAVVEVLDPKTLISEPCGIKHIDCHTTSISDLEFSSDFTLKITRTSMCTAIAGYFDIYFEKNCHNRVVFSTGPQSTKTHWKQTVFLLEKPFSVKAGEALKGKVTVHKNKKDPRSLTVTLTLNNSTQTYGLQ

[6] = molecular target: T2, Protein arginine N-methyltransferase 6 (Homo sapiens, UniProt Q96LA8); experiment: Inhibition of Flag-tagged PRMT6 (unknown origin) expressed in HEK293 cells incubated for 20 hrs assessed as reduction in H3R2me2a levels; format: cell-based
[7] = molecular target: T3, Protein arginine N-methyltransferase 8 (Homo sapiens, UniProt Q9NR22); experiment: Inhibition of PRMT8 (unknown origin) assessed as reduction in incorporation of [3H]-labeled methyl group into biotinylated substrate using [3H-SAM] at 50 uM incubated for 1 hr by scintillation proximity assay relative to control; how it was run: as §1
[8] = molecular target: T3, Protein arginine N-methyltransferase 8; experiment: Inhibition of human PRMT8 using [3H]SAM as donor and [3H]methylated biotin-labeled peptide as substrate by scintillation proximity assay
How it was run: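 Radiometric SPA: ³H-methyl transfer from ³H-SAM to biotin-labeled peptide, captured on streptavidin/scintillant-coated plate, counts per minute read; substrate and cofactor each at their Km for the enzyme; compound titrated; IC50 from triplicate determinations, mean ± SD.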
Target sequence in this assay (Q9NR22 whole entry): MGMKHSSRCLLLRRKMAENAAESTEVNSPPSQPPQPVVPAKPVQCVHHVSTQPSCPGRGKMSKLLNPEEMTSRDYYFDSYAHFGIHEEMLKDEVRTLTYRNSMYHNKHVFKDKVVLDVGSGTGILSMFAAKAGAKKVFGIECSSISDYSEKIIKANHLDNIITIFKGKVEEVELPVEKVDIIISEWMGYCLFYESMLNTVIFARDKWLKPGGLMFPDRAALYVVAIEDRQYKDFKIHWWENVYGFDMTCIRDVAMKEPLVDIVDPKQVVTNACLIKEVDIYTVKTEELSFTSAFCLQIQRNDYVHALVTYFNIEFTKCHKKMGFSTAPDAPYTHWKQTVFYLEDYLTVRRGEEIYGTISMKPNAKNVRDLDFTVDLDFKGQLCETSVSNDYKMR

Homo sapiens [9] = species on record: Homo sapiens; experiment: Selectivity index, ratio of IC50 for human PRMT4 to IC50 for human PRMT6
[10] = molecular target: N-lysine methyltransferase SMYD2 (Homo sapiens) (UniProt Q9NRG4); experiment: Inhibition of SMYD2 (unknown origin) assessed as reduction in incorporation of [3H]-labeled methyl group into biotinylated substrate using [3H-SAM] at 10 uM incubated for 1 hr by scintillation proximity assay; how it was run: as §1
Chain of N-lysine methyltransferase SMYD2 (Homo sapiens) (Q9NRG4 whole entry): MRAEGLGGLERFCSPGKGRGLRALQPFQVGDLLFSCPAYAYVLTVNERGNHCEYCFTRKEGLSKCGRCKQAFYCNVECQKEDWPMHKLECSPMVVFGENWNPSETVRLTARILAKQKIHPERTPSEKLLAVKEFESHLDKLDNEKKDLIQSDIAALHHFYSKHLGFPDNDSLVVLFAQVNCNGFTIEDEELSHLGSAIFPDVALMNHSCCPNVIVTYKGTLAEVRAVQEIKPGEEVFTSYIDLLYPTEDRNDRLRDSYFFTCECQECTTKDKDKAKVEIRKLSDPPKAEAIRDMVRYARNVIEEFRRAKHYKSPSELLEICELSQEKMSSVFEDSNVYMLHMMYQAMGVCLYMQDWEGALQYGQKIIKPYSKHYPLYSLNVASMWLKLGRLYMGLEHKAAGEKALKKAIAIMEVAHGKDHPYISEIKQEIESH

[11] = molecular target: T4, Histone-arginine methyltransferase CARM1 (Homo sapiens) (UniProt Q86X55); experiment: Inhibition of PRMT4 in human MCF7 cells assessed as reduction in BAF155 asymmetric dimethylation at 0.2 to 20 uM incubated for 2 days; format: cell-based
T4 sequence (whole entry): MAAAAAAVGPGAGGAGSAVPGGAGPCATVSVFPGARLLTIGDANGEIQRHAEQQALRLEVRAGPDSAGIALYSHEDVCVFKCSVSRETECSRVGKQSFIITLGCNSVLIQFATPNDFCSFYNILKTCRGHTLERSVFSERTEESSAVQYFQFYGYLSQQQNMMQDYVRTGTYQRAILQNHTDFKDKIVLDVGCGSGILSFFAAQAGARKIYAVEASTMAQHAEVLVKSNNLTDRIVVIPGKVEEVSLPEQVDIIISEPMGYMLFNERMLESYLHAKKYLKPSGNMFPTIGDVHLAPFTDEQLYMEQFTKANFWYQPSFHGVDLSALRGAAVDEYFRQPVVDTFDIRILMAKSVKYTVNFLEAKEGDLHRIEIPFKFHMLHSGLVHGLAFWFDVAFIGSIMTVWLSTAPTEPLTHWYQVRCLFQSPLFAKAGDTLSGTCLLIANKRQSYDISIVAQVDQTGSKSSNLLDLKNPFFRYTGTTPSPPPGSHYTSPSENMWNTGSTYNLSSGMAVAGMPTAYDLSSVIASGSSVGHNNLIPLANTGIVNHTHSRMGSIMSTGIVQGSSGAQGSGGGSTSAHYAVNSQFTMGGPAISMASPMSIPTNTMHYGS

[12] = molecular target: T2, Protein arginine N-methyltransferase 6; experiment: Covalent binding affinity to human PRMT6 assessed as covalent adduct. formation at 300 uM pre-incubated for 1 hr by mass spectrometry
How it was run: (§2)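 PRMT protein at 15 μM was incubated 1 h at room temperature with a 20-fold molar excess of inhibitor (300 μM). The reaction was quenched with 0.1% aqueous TFA, separated by HPLC (5–95% acetonitrile in water) and analysed by ESI time-of-flight LC/MS for protein–ligand adduct mass.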
Target sequence in this assay (Q96LA8 whole entry, looked up): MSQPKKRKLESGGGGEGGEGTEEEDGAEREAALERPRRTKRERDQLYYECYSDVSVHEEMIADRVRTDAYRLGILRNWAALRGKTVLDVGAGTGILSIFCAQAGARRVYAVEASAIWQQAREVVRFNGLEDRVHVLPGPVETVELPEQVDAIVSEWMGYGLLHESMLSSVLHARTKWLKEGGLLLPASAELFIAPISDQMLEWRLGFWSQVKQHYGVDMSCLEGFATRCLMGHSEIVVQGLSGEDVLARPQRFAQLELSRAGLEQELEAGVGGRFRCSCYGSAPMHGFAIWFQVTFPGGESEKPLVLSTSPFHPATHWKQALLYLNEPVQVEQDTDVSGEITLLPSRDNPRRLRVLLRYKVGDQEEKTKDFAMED

[13] = molecular target: Histone-lysine N-methyltransferase SETD7 (Homo sapiens) (UniProt Q8WTS6); experiment: Inhibition of SETD7 (unknown origin) at 50 uM assessed as reduction in incorporation of [3H]-labeled methyl group into biotinylated substrate using [3H-SAM] at 50 uM incubated for 1 hr by scintillation proximity assay relative to control; how it was run: as §1
Chain of Histone-lysine N-methyltransferase SETD7 (Homo sapiens) (Q8WTS6 whole entry): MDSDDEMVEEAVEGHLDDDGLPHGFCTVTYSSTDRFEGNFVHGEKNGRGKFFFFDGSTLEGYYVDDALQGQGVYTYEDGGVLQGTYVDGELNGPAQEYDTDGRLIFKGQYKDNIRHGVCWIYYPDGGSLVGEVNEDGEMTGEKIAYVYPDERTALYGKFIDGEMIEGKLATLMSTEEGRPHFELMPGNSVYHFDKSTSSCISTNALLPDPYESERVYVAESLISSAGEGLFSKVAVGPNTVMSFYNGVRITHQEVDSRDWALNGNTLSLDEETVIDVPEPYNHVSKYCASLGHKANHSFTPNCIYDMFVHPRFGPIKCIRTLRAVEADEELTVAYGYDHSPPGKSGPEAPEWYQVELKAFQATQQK

[14] = molecular target: T1, Protein arginine N-methyltransferase 3; experiment: Covalent binding affinity to human PRMT3 assessed as covalent adduct. formation at 300 uM pre-incubated for 1 hr by mass spectrometry; how it was run: as §2
Homo sapiens [15] = species on record: Homo sapiens; experiment: Selectivity index, ratio of IC50 for human PRMT3 to IC50 for human PRMT6
[16] = molecular target: RNA 5'-monophosphate methyltransferase (Homo sapiens) (UniProt Q7Z5W3); experiment: Inhibition of BCDIN3D (unknown origin) assessed as reduction in incorporation of [3H]-labeled methyl group into biotinylated substrate using [3H-SAM] at 10 uM incubated for 1 hr by scintillation proximity assay
Chain of RNA 5'-monophosphate methyltransferase (Homo sapiens) (Q7Z5W3 whole entry): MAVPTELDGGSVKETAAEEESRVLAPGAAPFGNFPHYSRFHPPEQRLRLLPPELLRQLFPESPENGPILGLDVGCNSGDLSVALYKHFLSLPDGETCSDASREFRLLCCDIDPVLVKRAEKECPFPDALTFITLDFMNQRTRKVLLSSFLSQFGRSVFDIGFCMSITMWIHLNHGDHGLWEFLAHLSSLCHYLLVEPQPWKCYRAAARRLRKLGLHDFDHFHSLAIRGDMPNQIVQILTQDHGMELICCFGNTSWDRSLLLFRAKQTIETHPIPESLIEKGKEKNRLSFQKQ

[17] = molecular target: Protein arginine N-methyltransferase 9 (Homo sapiens) (UniProt Q6P2P2); experiment: Inhibition of PRMT9 (unknown origin) assessed as reduction in incorporation of [3H]-labeled methyl group into biotinylated substrate using [3H-SAM] at 10 uM incubated for 1 hr by scintillation proximity assay; how it was run: as §1
Chain of Protein arginine N-methyltransferase 9 (Homo sapiens) (Q6P2P2 whole entry): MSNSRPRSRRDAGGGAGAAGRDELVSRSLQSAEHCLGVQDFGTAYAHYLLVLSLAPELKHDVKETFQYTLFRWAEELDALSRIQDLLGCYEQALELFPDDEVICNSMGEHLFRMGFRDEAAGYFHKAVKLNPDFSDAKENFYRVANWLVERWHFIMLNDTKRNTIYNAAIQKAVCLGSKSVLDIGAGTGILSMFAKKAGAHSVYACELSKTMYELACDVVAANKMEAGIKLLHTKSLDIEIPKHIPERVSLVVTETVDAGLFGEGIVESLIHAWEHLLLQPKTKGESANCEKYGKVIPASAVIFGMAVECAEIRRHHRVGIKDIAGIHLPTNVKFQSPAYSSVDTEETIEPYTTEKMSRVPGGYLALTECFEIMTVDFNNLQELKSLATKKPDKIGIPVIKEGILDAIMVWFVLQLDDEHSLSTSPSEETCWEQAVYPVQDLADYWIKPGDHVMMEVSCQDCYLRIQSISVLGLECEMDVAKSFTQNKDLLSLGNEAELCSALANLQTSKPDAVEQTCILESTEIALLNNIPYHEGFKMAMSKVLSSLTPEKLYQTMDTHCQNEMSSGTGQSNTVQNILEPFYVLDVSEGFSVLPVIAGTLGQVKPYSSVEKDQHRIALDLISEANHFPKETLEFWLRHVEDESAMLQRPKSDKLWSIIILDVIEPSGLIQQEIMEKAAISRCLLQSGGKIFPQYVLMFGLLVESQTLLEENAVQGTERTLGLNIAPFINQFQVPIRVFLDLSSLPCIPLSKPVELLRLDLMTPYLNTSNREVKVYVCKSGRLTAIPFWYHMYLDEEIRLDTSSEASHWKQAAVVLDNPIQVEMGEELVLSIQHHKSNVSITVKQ

[18] = molecular target: Protein arginine N-methyltransferase 1 (Homo sapiens, UniProt Q99873); experiment: Inhibition of human PRMT1 using [3H]SAM as donor and [3H]methylated biotin-labeled peptide as substrate by scintillation proximity assay
Chain of Protein arginine N-methyltransferase 1 (Q99873 whole entry): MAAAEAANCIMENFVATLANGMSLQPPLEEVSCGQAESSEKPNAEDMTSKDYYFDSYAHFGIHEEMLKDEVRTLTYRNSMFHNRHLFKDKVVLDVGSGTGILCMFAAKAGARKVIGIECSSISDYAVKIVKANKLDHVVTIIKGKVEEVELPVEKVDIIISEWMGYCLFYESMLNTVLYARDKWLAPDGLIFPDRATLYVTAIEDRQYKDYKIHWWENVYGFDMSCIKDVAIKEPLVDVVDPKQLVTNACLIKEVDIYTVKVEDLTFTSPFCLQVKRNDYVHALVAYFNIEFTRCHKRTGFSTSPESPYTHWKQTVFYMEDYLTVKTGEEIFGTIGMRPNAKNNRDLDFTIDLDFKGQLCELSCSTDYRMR

[19] = molecular target: Histone-lysine N-methyltransferase KMT5C (Homo sapiens) (UniProt Q86Y97); experiment: Inhibition of SUV420H2 (unknown origin) assessed as reduction in incorporation of [3H]-labeled methyl group into biotinylated substrate using [3H-SAM] at 10 uM incubated for 1 hr by scintillation proximity assay
Chain of Histone-lysine N-methyltransferase KMT5C (Homo sapiens) (Q86Y97 whole entry, looked up): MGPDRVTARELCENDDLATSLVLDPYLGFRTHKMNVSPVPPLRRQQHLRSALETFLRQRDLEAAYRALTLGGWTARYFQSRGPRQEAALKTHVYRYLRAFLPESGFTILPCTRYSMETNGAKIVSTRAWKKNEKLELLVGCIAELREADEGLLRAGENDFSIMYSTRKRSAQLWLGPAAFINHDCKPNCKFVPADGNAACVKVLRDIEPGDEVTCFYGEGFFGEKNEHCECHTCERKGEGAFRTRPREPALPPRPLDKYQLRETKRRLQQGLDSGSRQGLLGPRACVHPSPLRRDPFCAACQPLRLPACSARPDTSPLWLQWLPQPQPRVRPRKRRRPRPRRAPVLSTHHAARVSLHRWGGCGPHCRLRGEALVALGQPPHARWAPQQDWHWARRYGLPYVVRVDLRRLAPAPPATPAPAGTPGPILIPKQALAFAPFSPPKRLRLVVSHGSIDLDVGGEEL

Compound: C=CC(=O)Nc1cccc(-c2c[nH]cc2CN(C)CCN)c1
- inhibition [1]: inactive
- inhibition [2]: > 50%
- inhibition [3]: inactive
- inhibition [4]: inactive
- inhibition [5]: > 50%
- IC50 [6]: 1300 nM
- inhibition [6]: Dose-dependent effect
- inhibition [7]: > 50%
- IC50 [8]: 110 nM
- Ratio IC50 (Homo sapiens [9]): 27
- inhibition [10]: inactive
- inhibition [11]: inactive
- Activity [12]: Active
- inhibition [13]: > 50%
- Activity [14]: inactive
- Ratio IC50 (Homo sapiens [15]): 167
- inhibition [16]: inactive
- inhibition [17]: inactive
- IC50 [18]: 100 nM
- inhibition [19]: inactive
